Data: ChEMBL document CHEMBL1142247, “Structure-based design of novel groups for use in the P1 position of thrombin inhibitor scaffolds. Part 2: N-acetamidoimidazoles” (Bioorg Med Chem Lett, 2008)
Active and inactive are the calls of the source. No cut-off for these calls is given here.

Experiments:
Plasma = assay: Anticoagulant potency in human plasma assessed as concentration required to double activated partial thromboplastin time; type: functional, cell-free
[1] = Selectivity for thrombin over trypsin
Prothrombin = Prothrombin (Homo sapiens, UniProt P00734); assay: Inhibition of thrombin
[2] = Inhibition of trypsin
[3] = Cmax in rhesus monkey at 5 mg/kg, po; type: ADME, organism-based, Macaca mulatta; set-up: dose 5 mg/kg, route oral; settings: in vivo
[4] = Half life in rhesus monkey at 5 mg/kg, po; type: ADME, organism-based, Macaca mulatta; set-up: dose 5 mg/kg, route oral; settings: in vivo
[5] = (§1) Half life in dog at 5 mg/kg, po; type: ADME, organism-based, Canis lupus familiaris; set-up: dose 5 mg/kg, route oral; settings: in vivo
[6] = Cmax in dog at 5 mg/kg, po; type: ADME, organism-based, Canis lupus familiaris; set-up: dose 5 mg/kg, route oral; settings: in vivo
Rattus norvegicus = assay: Antithrombotic activity against ferric chloride induced thrombosis in rat at 10 ug/kg/min, iv; type: functional, organism-based
Summary of the method: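 Ferric chloride-induced thrombosis in rats, with compound given by intravenous infusion at 10 µg/kg/min. Read-out is the number of animals with vessel occlusion out of 6.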

[7] = Half life in dog at 1 mg/kg, po; type: ADME, organism-based, Canis lupus familiaris; set-up: dose 1 mg/kg, route oral; settings: in vivo
[8] = Cmax in dog at 0.5 mg/kg, po; type: ADME, organism-based, Canis lupus familiaris; set-up: dose 0.5 mg/kg, route oral; settings: in vivo
Canis familiaris = assay: as §1; type: ADME, organism-based, Canis lupus familiaris; set-up: dose 5 mg/kg, route oral; settings: in vivo
[9] = Half life in dog at 0.5 mg/kg, po; type: ADME, organism-based, Canis lupus familiaris; set-up: dose 0.5 mg/kg, route oral; settings: in vivo

Selectivity ratio [1] | Ki (Prothrombin) [µM] | Ki [2] [µM] | SMILES | Activity (Plasma) [µM] | other results
– | 0.0012 | 18 | Cc1ncn(CC(=O)NC2CCCNC2)c1CNC(=O)Cn1c(C)cnc(NCCc2ccccc2)c1=O (stereo unspecified) | 0.7 | Cmax [3]: 360 nM; half-life [4]: 1.1 h; half-life [5]: 1.6 h; Cmax [6]: 1460 nM
355000 | 0.00031 | 110 | Cc1ncn(CC(=O)NC2CCCNC2)c1Cn1c(C)ccc(NS(=O)(=O)Cc2ccccc2)c1=O (stereo unspecified) | 0.35 | Activity (Rattus norvegicus): inactive
53000 | 0.0019 | 101 | Cc1ncn(CC(=O)NN2CCOCC2)c1Cn1c(C)ccc(NS(=O)(=O)Cc2ccccc2)c1=O | 0.51 | –
6400 | – | 3.2 | Cc1nc(N)ccc1CNC(=O)Cn1c(C)ccc(NS(=O)(=O)Cc2ccccc2)c1=O [L-374087] | 0.21 | half-life [7]: 2.5 h; Cmax [8]: 2000 nM; t1/2 (Canis familiaris): 2.5 h; half-life [9]: 3.8 h
– | – | 43 | Cc1nc[nH]c1CNC(=O)Cn1c(C)ccc(NS(=O)(=O)Cc2ccccc2)c1=O | 1.1 | –
233000 | 0.0003 | 70 | Cc1ncn(CC(=O)NC(C)(C)CN)c1Cn1c(C)ccc(NS(=O)(=O)Cc2ccccc2)c1=O | 0.32 | –
94000 | 0.0009 | 85 | Cc1ncn(CC(=O)NCCN)c1Cn1c(C)ccc(NS(=O)(=O)Cc2ccccc2)c1=O | 0.39 | Activity (Rattus norvegicus): inactive
118000 | 0.00068 | 80 | Cc1ncn(CC(=O)NCC(C)(C)N)c1Cn1c(C)ccc(NS(=O)(=O)Cc2ccccc2)c1=O | 0.26 | –
190000 | 0.00036 | 68 | Cc1ncn(CC(=O)NC(C)(C)C)c1Cn1c(C)ccc(NS(=O)(=O)Cc2ccccc2)c1=O | 0.52 | –
104000 | 0.00048 | 50 | Cc1ncn(CC(=O)OC(C)(C)C)c1Cn1c(C)ccc(NS(=O)(=O)Cc2ccccc2)c1=O | – | –
48000 | 0.0024 | 115 | Cc1ncn(CC(=O)NCCO)c1Cn1c(C)ccc(NS(=O)(=O)Cc2ccccc2)c1=O | 0.85 | –
59000 | 0.00083 | 49 | Cc1ncn(CC(=O)NCC(F)(F)F)c1Cn1c(C)ccc(NS(=O)(=O)Cc2ccccc2)c1=O | 0.53 | –
70000 | 0.002 | 137 | CCNC(=O)Cn1cnc(C)c1Cn1c(C)ccc(NS(=O)(=O)Cc2ccccc2)c1=O | 0.7 | –

SMILES | Selectivity ratio [1] | Ki (Prothrombin) [µM] | Ki [2] [µM] | Activity (Plasma) [µM] | other results
CCC(C)(C)NC(=O)Cn1cnc(C)c1Cn1c(C)ccc(NS(=O)(=O)Cc2ccccc2)c1=O | 180000 | 0.00019 | 34 | 0.56 | –
Cc1ncn(CC(=O)NCC2CC2)c1Cn1c(C)ccc(NS(=O)(=O)Cc2ccccc2)c1=O | 52000 | 0.0011 | 57 | – | –
Cc1ncn(CC(=O)NC2CC(N)C2)c1Cn1c(C)ccc(NS(=O)(=O)Cc2ccccc2)c1=O (stereo unspecified) | 41000 | 0.003 | 122 | 0.65 | –
Cc1ncn(CC(=O)NN2CCCCC2)c1Cn1c(C)ccc(NS(=O)(=O)Cc2ccccc2)c1=O | 86000 | 0.00065 | 56 | 0.37 | Activity (Rattus norvegicus): inactive
Cc1ncn(CC(=O)NC2CC2)c1Cn1c(C)ccc(NS(=O)(=O)Cc2ccccc2)c1=O | 103000 | 0.0018 | 185 | 0.68 | –
Cc1ncn(CC(=O)NN2CC(O)C2)c1Cn1c(C)ccc(NS(=O)(=O)Cc2ccccc2)c1=O | 48000 | 0.0028 | 167 | 0.66 | –
